Reference: publication PMC6339461 (Bioorganic & medicinal chemistry letters, 2018)
Entries after “also recorded” stand apart in the source; their conditions may differ.

How the values were obtained:
[1] = solubility in DMSO and buffer; format: physicochemical; conditions: in both DMSO and buffer; compared with hit 7a
[2] = system: HepG2; test: cytotoxicity in HepG2 cells; format: cell-based; conditions: concentrations up to 100 μM
[3] = parallel artificial membrane permeability assay; format: in vitro ADME; conditions: for permeability, result in words: PAMPA
[4] = system: HeLa; test: cytotoxicity in HeLa cells; format: cell-based; conditions: concentrations up to 100 μM
[5] = target: T1, TDP2 (Danio rerio, UniProt Q5XJA0); test: fluorescence-based biochemical assay measuring the catalytic activity of TDP2
T1 sequence (Q5XJA0 121-369): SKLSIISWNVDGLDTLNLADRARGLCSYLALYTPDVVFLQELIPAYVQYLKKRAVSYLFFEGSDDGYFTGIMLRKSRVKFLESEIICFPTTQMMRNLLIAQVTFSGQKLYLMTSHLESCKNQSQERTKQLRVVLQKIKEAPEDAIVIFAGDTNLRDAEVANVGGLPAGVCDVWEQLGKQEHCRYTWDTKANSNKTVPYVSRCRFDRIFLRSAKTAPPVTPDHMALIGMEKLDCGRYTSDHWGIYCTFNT
Method in brief: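 TDP2 catalytic activity measured with a fluorescence read-out. IC50 values are the mean of three independent experiments, each run in triplicate.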

| SMILES | cytotoxicity in HepG2, result in words [2] | permeability, result in words [3] | cytotoxicity in HeLa, result in words [4] | other results |
| --- | --- | --- | --- | --- |
| O=C(Nc1nc2cc(-c3ccccc3)ccn2n1)c1cccc([N+](=O)[O-])c1 [Compound 17a] | – | – | – | solubility profile, result in words [1]: better solubility profile |
| O=C(Nc1nc2cc(-c3ccccc3)ccn2n1)c1cccc(Cl)c1 [Compound 17e] | no cytotoxicity | borderline Pe value; also recorded: good cellular permeability | no cytotoxicity | Pe value, times higher than that of 1 ([3]; relative to 1): about 10 times; permeability in PAMPA, fold higher than the hit compound ([3]; relative to hit compound): 6 fold |
| O=C(Nc1nc2cc(-c3ccccc3)ccn2n1)c1ccc(F)cc1Cl [Compound 17o] | – | – | – | TDP2 inhibition, result in words [5]: further reduced activity |
| O=C(Nc1nc2cc(-c3cccnc3)ccn2n1)c1cccc(Cl)c1 [Compound 17z] | no cytotoxicity | good cellular permeability; also recorded: excellent cell permeability | no cytotoxicity | fold increase in permeability versus 17e ([3]; relative to 17e): 7 fold |
